# Assay outcomes from PubChem.
# Rows were chosen to be rich in hits. Some 1% of all compounds tested hit in one or more screens of this group.
# LYPLA2 counter: LYPLA2 (human) inhibition in PME1 counter-screen. O95372. recombinant LYPLA2, FP-Rh probe fluorescence polarization. inhibition, % at 5.9 µM. 320,000 compounds, 0.38% hits. AID 2177;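 active means inhibition above the screen-wide mean plus 3 SD, limit set per campaign, cut at about 26% in these data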;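 further: 0% = LYPLA2 with DMSO and 100% = wells lacking LYPLA2 enzyme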
# proCasp7 act: activates human procaspase-7, counter-screen for procaspase-3 activators; P55210; recombinant procaspase-7, Ac-DEVD-pNA absorbance 405 nm; D23A/D198A/D206A triple mutant, cannot self-cleave; scale: DMSO 0, 5 µM enzyme 100; activation, % at 8.5 µM; 330,000 compounds, 0.093% hits;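 active means percent activation above the screen-wide mean plus 3 SD, cut at about 25% in these data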
# Target sequence (P55210 whole entry D23A/D198A/D206A): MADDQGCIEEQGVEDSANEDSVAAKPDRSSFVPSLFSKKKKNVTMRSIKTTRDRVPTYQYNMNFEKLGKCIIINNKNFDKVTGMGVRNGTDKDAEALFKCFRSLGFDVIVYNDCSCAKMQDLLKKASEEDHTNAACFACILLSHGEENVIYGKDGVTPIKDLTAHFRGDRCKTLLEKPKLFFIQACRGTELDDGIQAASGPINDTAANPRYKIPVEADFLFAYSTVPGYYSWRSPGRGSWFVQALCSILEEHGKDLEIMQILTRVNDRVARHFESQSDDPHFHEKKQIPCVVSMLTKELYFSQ
#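 Assay system: Uncleavable procaspase-7 mutant enzyme | Input: 2 µM procaspase-7 mutant as dispensed | Timing: 1 h compound preincubation, 2 h substrate cleavage, 25 °C | Repeats: One well per compound | Control set: DMSO wells as 0%, DMSO with 5 µM added PC-7 as 100% | Technique: Epi-absorbance of released pNA at 405 nm, two timepoints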
# PME-1 inh: blocks human protein phosphatase methylesterase 1. Q9Y570. recombinant PME-1, FP-Rh probe fluorescence polarization. inhibition, % at 5.9 µM. 320,000 compounds, 0.53% hits. AID 2130;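 active means inhibition above the campaign mean of all compounds plus 3 SD, cut at about 26% in these data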;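 further: competitive labeling of PME-1 active site by serine hydrolase directed probe; 0% = PME-1 with DMSO and 100% = wells lacking PME-1 enzyme; inhibitors block probe labeling so polarization falls and inhibition rises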
# Fam108B counter: Fam108B inhibition, counter-screen for RBBP9 inhibitors. inhibition, % at 9.51 µM. 300,000 compounds, 0.33% hits. recombinant Fam108B, FP-Rh probe fluorescence polarization;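 active means inhibition above the screen mean inhibition plus 3 SD, computed separately per campaign, cut at about 18% in these data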;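 further: inhibitors lower polarization as less probe binds the enzyme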
# LYPLA1 counter: blocks human lysophospholipase 1, a PME1 counter-screen; recombinant LYPLA1, FP-Rh probe fluorescence polarization; inhibition, % at 5.9 µM; 320,000 compounds, 0.16% hits; AID 2174;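 active means inhibition above the mean of all tested compounds plus 3 SD, set per campaign, cut at about 14% in these data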;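 further: inhibitors block serine hydrolase probe labeling of LYPLA1 so polarization falls; 0% = enzyme with DMSO and 100% = wells lacking LYPLA1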
# Target sequence (O75608 whole entry, looked up): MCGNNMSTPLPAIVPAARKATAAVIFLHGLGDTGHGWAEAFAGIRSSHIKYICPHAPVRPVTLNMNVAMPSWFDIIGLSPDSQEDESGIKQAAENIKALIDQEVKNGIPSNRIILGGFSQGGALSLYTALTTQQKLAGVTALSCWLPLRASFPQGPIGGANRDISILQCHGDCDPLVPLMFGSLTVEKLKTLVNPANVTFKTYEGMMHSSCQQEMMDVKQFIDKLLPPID
# proCasp3 act: activators of human procaspase-3. P42574. recombinant procaspase-3 D3A, Ac-DEVD-pNA absorbance 405 nm. activation, % at 8.5 µM. 330,000 compounds, 0.11% hits. AID 463141;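 active means activation above the mean of all tested compounds plus 3 SD, cut at about 21% in these data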;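 further: 0% = DMSO alone and 100% = DMSO wells spiked with extra 5 µM PC-3 D3A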
#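 material = Procaspase-3 D3A mutant | probe or stimulus = Ac-DEVD-pNA | compound = single dose, 8.5 µM nominal compound, 0.8% DMSO | timing = 1 h preincubation, 2 h reaction | measured by = 405 nm absorbance of p-nitroaniline, reads at 0 and 120 min | benchmarks = DMSO-only low control, 5 µM PC-3 D3A high control | repeats = singlicate, each compound tested once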
# Fam108b inh conf: confirmation of mouse Fam108b serine hydrolase inhibitors | shares compounds with Fam108B counter | recombinant Fam108b, FP-Rh probe fluorescence polarization | inhibition, % at 9.51 µM | 930 compounds, 44% hits;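 active means inhibition above a limit from the primary screen, the mean over all compounds plus 3 SD, cut at about 19% in these data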;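 further: 0% = median of active Fam108b wells and 100% = catalytically dead S170A mutant; inhibitors free the probe so polarization falls as inhibition rises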
# * hit, by the source's call; nt = no result given; ! = not confirmed by another sample.
SMILES,LYPLA2 counter,proCasp7 act,PME-1 inh,Fam108B counter,LYPLA1 counter,proCasp3 act,others
C[C@]12CCC3C(CC[C@H]4C[C@@H](O)CC[C@]34C)C1C[C@H](Br)[C@@H]2O (stereo partly drawn),nt,-5.0,nt,nt,nt,4.2,
CCC(=O)c1cn(Cc2ccccc2C#N)c2ccccc12,2.2,5.3,35.2*,-4.8,-0.6,-9.0,
O=C1NC(=O)N(Cc2ccco2)C(=O)/C1=C/c1cccn1CCOc1ccccc1Cl,-5.2,5.8,50.8*,5.2,-3.9,-16.8,
COC12CCC3(CC1C(C)(O)C(C)(C)C)[C@H]1Cc4ccc(O)c5c4[C@@]3(CCN1CC1CC1)C2O5 (stereo partly drawn),nt,0.6,nt,nt,nt,1.6,
Cc1ccc(N2C(=O)CC(=O)NC2=O)cc1Cl,-5.0,-26.2,-5.9,-7.5,-1.0,-22.8,
Cc1ccc(C(O)P(=O)(Oc2ccccc2)Oc2ccccc2)cc1 (stereo not drawn),8.0,-0.2,38.0*,2.6,2.4,7.2,
O=C1NC(=O)N(Cc2ccccc2)C(=O)/C1=C\c1ccco1,-4.8,-18.6,-0.6,3.0,-1.5,-7.1,
CCCCn1c(C)c(C(=O)OCC)c2c(CN3CCCC3)c(O)ccc21,-2.7,1.9,27.5*,45.6*,-1.8,5.7,Fam108b inh conf=1.5
COc1cc(/C=C/c2nc3ccccc3c(=O)n2-c2cccc(O)c2)ccc1O,-4.3,-0.9,36.2*,3.1,-6.9,-5.1,
O=c1[nH]c(=S)[nH]c(O)c1N=Nc1cc(S(=O)(=O)Nc2ccc(Cl)cc2)ccc1Cl,2.3,2.7,41.1*,nt,-2.6,8.8,
C=C1C(O)[C@@H]2O[C@]3(CC[C@H](/C=C/C(C)[C@@H]4CC(C)=CC5(O[C@H](C[C@@](C)(O)C(=O)O)CCC5O)O4)O3)CC[C@H]2O[C@@H]1C(O)CC(C)[C@H]1OC2(CCCCO2)CCC1C (stereo partly drawn),nt,18.0,nt,nt,nt,5.7,
COc1ccc(/C=N/N=C(/N)N[N+](=O)[O-])c(OC)c1,-1.9,5.8,-4.1,-0.9,1.6,-10.5,
CN(C)C1(c2nnnn2CCOC(=O)Nc2ccc(Cl)cc2)CCCCC1,14.9,0.9,37.1*,1.6,3.1,-7.7,
CCN1C[C@]2(OC(=O)c3ccccc3NC(C)=O)CCC(OC)C34C5C[C@H]6C(OC)[C@]5(O)[C@](O)(C[C@@H]6OC)C(C[C@@H]32)[C@H]14 (stereo partly drawn),3.5,-6.6,7.5,-2.9,0.3,9.0,
COC(=O)C1=C(c2ccc(OC)c(OC)c2)C[C@@H]2CC[C@H]1N2C(=O)NCCCOC(C)C,-3.4,16.7,-4.3,nt,4.0,3.7,
COC(=O)C1=C(c2ccc(F)cc2OCc2ccccc2)C[C@@H]2CC[C@H]1N2C(=O)NCCCOC(C)C,-6.6,2.5,-4.5,nt,-2.3,0.6,
CC(C)CCOP(N)(=O)Oc1ccccc1Cl (stereo not drawn),6.7,0.9,30.4*,-1.0,6.7,1.4,
Cc1ncc2n1-c1ccc(Cl)cc1C(c1ccccc1F)=NC2,nt,6.4,nt,nt,nt,4.0,
COC(=O)C1=C(c2ccccc2OCc2ccccc2)C[C@@H]2CC[C@H]1N2C(=O)NCc1cccc(C(F)(F)F)c1,-2.4,-3.4,-5.2,nt,-3.0,4.2,
CN1C(=O)NC(=O)/C(=C/c2ccc([N+](=O)[O-])s2)C1=O,-5.3,-11.7,-5.8,6.8,-1.9,-6.5,
N/C(=N\N=C/c1ccc(-c2ccc(O)c(C(=O)O)c2)o1)N[N+](=O)[O-],-7.2,1.0,-5.8,18.6*,-4.2,-8.9,Fam108b inh conf=23.8*
CN(C)[C@@H]1C(=O)C(C(N)=O)=C(O)[C@@]2(O)C(=O)C3=C(O)c4c(O)cccc4[C@@](C)(O)[C@H]3C[C@@H]12,7.5,-0.8,-9.0,52.3*,-7.7,5.8,Fam108b inh conf=55.4*
O=P(Oc1ccccc1)(Oc1ccccc1)C(O)c1ccccc1 (stereo not drawn),8.3,2.0,45.7*,1.7,0.5,-1.6,
CCCCn1c(NC(=O)c2ccc(Br)o2)c(C(=O)OCC)c2nc3ccccc3nc21,88.9*,-27.1,33.5*,58.5*,81.0*,-17.5,
CC(=O)O[C@H]1CC[C@@]2(C)C(=CC(=O)C3C2CC[C@@]2(C)C3C[C@H](OC(C)=O)[C@@H]2OC(C)=O)C1 (stereo partly drawn),nt,-3.5,nt,nt,nt,5.0,
SMILES,LYPLA2 counter,proCasp7 act,PME-1 inh,Fam108B counter,LYPLA1 counter,proCasp3 act,others
CN[C@H]1C[C@H]2O[C@@](C)([C@H]1OC)n1c3ccccc3c3c4c(c5c6ccccc6n2c5c31)C(=O)NC4,-3.3,5.9,52.3*,47.9*,-18.7,6.0,
Cc1cccc(N2C(=O)NC(=O)/C(=C/c3cc4c(cc3[N+](=O)[O-])OCO4)C2=O)c1,-3.2,-12.3,45.5*,3.2,-1.9,-12.4,
N#Cc1ccccc1Cn1cc(C(=O)C2CC2)c2ccccc21,0.3,2.1,62.7*,6.1,-2.0,7.0,
Nc1ncc([N+](=O)[O-])s1,4.0,-14.0,4.0,nt,1.2,-7.0,
O=C(c1cn(Cc2ccccc2)c2ccccc12)C1CC1,-3.4,5.9,-6.0,-3.8,-3.9,-2.0,
CCN(CC)C(=O)c1ccc(NC(=O)CCCSc2ccccc2)cc1,8.3,3.1,-7.5,-0.3,-1.6,0.9,
NCCNc1ccc([N+](=O)[O-])c2cccnc12,2.4,-5.0,-3.2,4.1,1.1,-10.7,
O=C1NC(=O)C(=Cc2cc3c(cc2[N+](=O)[O-])OCO3)C(=O)N1,-0.6,-18.2,-0.6,-0.3,0.3,-14.9,
C=CC[C@@H](CC/C=C/C=C/CC/C=C\[C@@H]1CSC([C@@H]2C[C@@H]2C)=N1)OC,nt,6.4,nt,nt,nt,-10.0,
O=c1c2ccccc2nc(/C=C/c2ccc(O)c(O)c2)n1-c1ccccc1,-20.3,-29.2,26.7*,-10.0,-15.0,-16.5,
COc1ccc(OC)c(N2C(=O)NC(=O)/C(=C\c3ccc([N+](=O)[O-])s3)C2=O)c1,9.9,-10.9,-0.7,44.2*,-3.5,0.3,Fam108b inh conf=11.2
CCC(=O)c1ccc(OCC(=O)N2CCN(CC(=O)Nc3ccccc3C(F)(F)F)CC2)cc1,nt,7.4,nt,nt,nt,6.5,
O=C1NC(=O)N(c2ccccc2)C(=O)/C1=C\c1ccc([N+](=O)[O-])s1,-8.7,-10.8,2.5,19.1*,-2.8,-13.6,Fam108b inh conf=12.3
CN(C)[C@@H]1C(=O)C(C(N)=O)=C(O)[C@@]2(O)C(=O)C3=C(O)c4c(O)cccc4[C@@](C)(O)C3[C@H](O)C12 (stereo partly drawn),-6.4,1.0,-7.6,32.0*!,-7.7,-1.8,Fam108b inh conf=34.3*
NP(=O)(OCCCc1ccccc1)Oc1ccccc1Cl (stereo not drawn),1.8,6.0,59.4*,2.0,0.6,4.3,
